Active and inactive are the calls of the source. The rule behind the calls is not given here.
Experiments:
[1] = test system: COc1cc(/C=C/C(=O)CC(=O)/C=C/c2ccc(O)c(OC)c2)ccc1O; conditions: Candida albicans
Candida albicans [2] = test: Antifungal activity against Candida albicans by checkerboard method in presence of ketoconazole; assay type: functional
How it was run: (§1)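 Checkerboard (CLSI method) on S. cerevisiae AD1-8u cells overexpressing GFP-tagged C. albicans Cdr1p (AD-CDR1). […] FIC = MIC in combination/MIC alone.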

Candida albicans [3] = test: Antifungal activity against Candida albicans by checkerboard method in presence of miconazole; assay type: functional
How it was run: as §1

[4] = target: T1, Multidrug resistance protein CDR1 (Candida albicans, UniProt P43071); test: Displacement of [125I]IAAP from GFP-tagged Candida albicans CDR1 expressed in Saccharomyces cerevisiae
How it was run: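 Crude membranes (50 μg) from S. cerevisiae AD-CDR1 cells were preincubated with compound for 10 min at 37°C in 50 mM Tris-HCl pH 7.5. They were then given 3–6 nM [125I]IAAP for 5 min under subdued light and UV-crosslinked at 365 nm for 10 min at room temperature. Cdr1p was immunoprecipitated with anti-GFP, run on 7% Tris-acetate gel, and the band quantified by phosphorimager.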

[5] = target: T1, Multidrug resistance protein CDR1; test: Inhibition of GFP-tagged Candida albicans CDR1 expressed in Saccharomyces cerevisiae assessed as inhibition of R6G efflux
How it was run: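 S. cerevisiae AD-CDR1 cells were grown 5 h, then de-energized 45 min in 5 mM deoxyglucose/5 mM dinitrophenol in glucose-free PBS. Compound (10–100 μM) was added 5 min before 10 μM R6G, and cells were loaded 40 min at 30°C. After washing, efflux was started with 2% glucose. Supernatant A527 was read at 40 min, with glucose-free controls. Means of three independent experiments.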

Candida albicans [6] = test: Effect on CDR1 expression in Candida albicans at 100 uM by Western blot analysis; assay type: functional, organism-based
[7] = target: Multidrug resistance protein CDR1 (Candida albicans) (UniProt P43071); conditions: 100 uM
[8] = target: Multidrug resistance protein CDR1 (Candida albicans) (UniProt P43071); conditions: 100 uM; remark: listed apart in the source
Saccharomyces cerevisiae [9] = test: Toxicity against Saccharomyces cerevisiae AD1-8u after 48 hrs by MTT assay
Saccharomyces cerevisiae [10] = test: Toxicity against PDR5-expressing Saccharomyces cerevisiae AD after 48 hrs by MTT assay
Saccharomyces cerevisiae [11] = test: Toxicity against CDR1-expressing Saccharomyces cerevisiae AD after 48 hrs by MTT assay
Saccharomyces cerevisiae [12] = test: Toxicity against CDR2-expressing Saccharomyces cerevisiae AD after 48 hrs by MTT assay
Saccharomyces cerevisiae [13] = test: Toxicity against Candida albicans MDR1-expressing Saccharomyces cerevisiae AD1-8u after 48 hrs by MTT assay
Candida albicans [14] = test: Antifungal activity against Candida albicans by checkerboard method in presence of itraconazole; assay type: functional
How it was run: as §1

Candida albicans [15] = test: Antifungal activity against Candida albicans by checkerboard method in presence of R6G; assay type: functional
How it was run: as §1

Multidrug resistance protein CDR1 (Candida albicans) (from UniProt P43071)
Km [1]: 5.87 µM

CC(=O)N1CCN(c2ccc(OCC3COC(Cn4ccnc4)(c4ccc(Cl)cc4Cl)O3)cc2)CC1 (configuration not stated) [KETOCONAZOLE]
FIC (Candida albicans [2]): 0.0054
FIC (Candida albicans [3]): 0.005

COc1cc(/C=C/C(=O)CC(=O)/C=C/c2ccc(O)c(OC)c2)ccc1O [CURCUMIN]
IC50 [4]: 14.2 µM
IC50 [5]: 40 µM
Activity (Candida albicans [6]): inactive
inhibition [7]: Active
inhibition [8]: inactive
IC50 (Saccharomyces cerevisiae [9]): 422 µM
IC50 (Saccharomyces cerevisiae [10]): 498 µM
IC50 (Saccharomyces cerevisiae [11]): 493 µM
IC50 (Saccharomyces cerevisiae [12]): 411 µM
IC50 (Saccharomyces cerevisiae [13]): 455 µM

CCC(C)n1ncn(-c2ccc(N3CCN(c4ccc(OCC5COC(Cn6cncn6)(c6ccc(Cl)cc6Cl)O5)cc4)CC3)cc2)c1=O (configuration not stated) [ITRACONAZOLE]
FIC (Candida albicans [14]): 0.005

CC/N=c1\cc2oc3cc(NCC)c(C)cc3c(-c3ccccc3C(=O)OCC)c-2cc1C.Cl [RHODAMINE 6G HYDROCHLORIDE]
FIC (Candida albicans [15]): 0.0013

COc1cc(/C=C/C(O)=C/C(=O)/C=C/c2ccc(O)cc2)ccc1O [DEMETHOXYCURCUMIN]
IC50 [5]: 45 µM

O=C(/C=C/c1ccc(O)cc1)CC(=O)/C=C/c1ccc(O)cc1 [BISDEMETHOXYCURCUMIN]
IC50 [5]: 40 µM

— ChEMBL document CHEMBL1649543 (Antimicrob Agents Chemother, 2009)
